In brackets after ≈: the same amount, converted by molar mass. Activity calls are given as the source filed them. No cut-off for these calls is given here.
Assays:
Candida albicans [1] = experiment: Antifungal activity against Candida albicans isolate DSY654 harboring CDR1/2 deletion mutant at 10 uM by serial dilution assay; type: functional, organism-based
Outline: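 Spot dilution assay: C. albicans cells 10-fold serially diluted from 2 × 10^7 cells/mL, with 5 µL of each dilution spotted onto YEPD agar plates containing the drug.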

[2] = Antifungal activity against Geotrichum silvicola measured at 48 hrs by broth dilution assay; type: functional
Outline: (§1)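 EUCAST broth microdilution, including the update for non-fermenting yeasts (Cryptococcus, Geotrichum), on clinical and reference yeast isolates. Incubated at 37 °C and read at 24, 48 and 72 h. MIC taken as the lowest concentration with no visible growth. For Cryptococcus and Geotrichum, MICs were read only once growth was visible in the control row.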

Candida albicans [3] = experiment: Antifungal activity against Candida albicans 15T measured at 72 hrs by broth dilution assay; type: functional; outline: as §1
[4] = Chemical stability in RPMI-1640 buffer at 2 mM up to 72 hrs at 30 degC by LC-UV-MS analysis; details: 2000 µM
Candida albicans [5] = experiment: Antifungal activity against azole-resistant Candida albicans isolate DSY296 in immunocompetent Balb/c mouse candidiasis model assessed as reduction in CFU count in spleen at 40 mg/kg/day, ip regime measured on day 7 post infection; type: functional, organism-based
Outline: (§2)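 Immunocompetent BALB/c mice, 10 per strain group, received 7 × 10^4 CFU of C. albicans in 200 µL saline via the lateral vein. Drug was given i.p. daily at 40 mg/kg/day as a 0.1 mg/mL solution in DMSO/PEG 400 (2:1), 100 µL per dose. On day 7, spleen and kidneys were weighed, homogenized, and plated on YPD agar (2 days, 30 °C) for CFU/g. Analysis used Wilcoxon rank-sum, P<0.05.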

Candida albicans [6] = experiment: Antifungal activity against Candida albicans 15T measured at 48 hrs by broth dilution assay; type: functional; outline: as §1
Magnusiomyces capitatus [7] = experiment: Antifungal activity against Geotrichum capitatum up to 96 hrs by broth dilution assay; type: functional
Candida albicans [8] = experiment: Antifungal activity against Candida albicans 53T measured at 24 hrs by broth dilution assay; type: functional; outline: as §1
Candida tropicalis [9] = experiment: Fungicidal activity against Candida tropicalis 86E assessed as reduction in CFU at 20 uM measured at 24 hrs by time kill assay relative to control; type: functional
Outline: (§3)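 EUCAST broth microdilution at 37 °C. From wells at MIC, 2×, 4× and 8× MIC, 10 µL aliquots were taken, serially 10-fold diluted in saline and plated on Sabouraud dextrose agar. Plates were incubated at 37 °C for 24/48 h, and 48 h for Cryptococcus and Geotrichum. Done in duplicate, detection limit 10 CFU/mL. A drop of at least 3 Log10 CFU/mL from the initial inoculum in 24 h counts as fungicidal; a smaller drop counts as fungistatic.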

Pichia kudriavzevii = experiment: Ratio of MIC at 24 hrs to MIC at 48 hrs for Candida krusei 193T; type: functional
Outline: (§4)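 MICs by EUCAST broth microdilution, with the update for non-fermenting yeasts, incubated at 37 °C. Read at 24, 48 and 72 h as the lowest concentration preventing visible growth.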

Candida albicans [10] = experiment: Upregulation of CDR2 gene expression in Candida albicans SC5314 at 3 uM after 45 mins by microarray method relative to control; type: functional
Outline: (§5)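 Log-phase C. albicans SC5314 in liquid YEPD exposed to 3 µM final for 15 or 45 min; untreated controls taken at the same time points. Three biological replicates. RNA extracted by glass-bead/phenol-chloroform method and integrity checked. One-color Cy3-labeled cRNA (600 ng) hybridized 17 h at 65 °C to 8 × 15K arrays. Expression expressed as fold change versus control.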

Candida albicans [11] = experiment: Upregulation of CDR1 gene expression in Candida albicans SC5314 at 3 uM after 15 mins by microarray method relative to control; type: functional; outline: as §5
Candida tropicalis [12] = experiment: Antifungal activity against Candida tropicalis 86E measured at 48 hrs by broth dilution assay; type: functional; outline: as §1
Candida albicans [13] = experiment: Antifungal activity against azole-resistant Candida albicans isolate DSY296 in immunocompetent Balb/c mouse candidiasis model assessed as reduction in CFU count in kidney at 40 mg/kg/day, ip regime measured on day 7 post infection; type: functional, organism-based; outline: as §2
Magnusiomyces capitatus [14] = experiment: Fungicidal activity against Geotrichum capitatum at 40 uM measured at 48 hrs by time kill assay; type: functional; outline: as §3
Candida parapsilosis [15] = experiment: Fungistatic activity against Candida parapsilosis 81E at 20 uM after 24 to 48 hrs by time kill assay; type: functional, organism-based; outline: as §3
Candida albicans [16] = experiment: Antifungal activity against Candida albicans 4T measured at 72 hrs by broth dilution assay; type: functional; outline: as §1
Candida albicans [17] = experiment: Upregulation of FCR1 gene expression in Candida albicans SC5314 at 3 uM after 15 mins by microarray method relative to control; type: functional; outline: as §5
Candida parapsilosis [18] = experiment: Ratio of MIC at 24 hrs to MIC at 48 hrs for Candida parapsilosis ATCC 34136; type: functional; outline: as §4
Candida parapsilosis [19] = experiment: Fungicidal activity against Candida parapsilosis 81E at 40 uM after 24 to 48 hrs by time kill assay; type: functional, organism-based; outline: as §3
Cryptococcus neoformans = experiment: Antifungal activity against Cryptococcus neoformans measured at 24 hrs by broth dilution assay; type: functional, organism-based; outline: as §1
Candida albicans [20] = experiment: Antifungal activity against Candida albicans 4T measured at 48 hrs by broth dilution assay; type: functional; outline: as §1
Candida albicans [21] = experiment: Upregulation of orf19.4531 gene expression in Candida albicans SC5314 at 3 uM after 45 mins by microarray method relative to control; type: functional
Outline: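 Log-phase cultures in liquid YEPD were exposed to 3 µM compound (final) for 15 or 45 min, with untreated controls sampled at the same times, in three biological replicates. Total RNA was extracted by glass-bead/phenol-chloroform disruption and integrity-checked. One-color Cy3-labelled cRNA (600 ng) was hybridized for 17 h at 65 °C to 8 × 15K arrays, and fold change was taken versus control.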

Candida albicans [22] = experiment: Antifungal activity against Candida albicans 53T measured at 72 hrs by broth dilution assay; type: functional; outline: as §1
Candida albicans [23] = experiment: Upregulation of ERG2 gene expression in Candida albicans SC5314 at 3 uM after 15 mins by microarray method relative to control; type: functional; outline: as §5
Candida albicans [24] = experiment: Upregulation of CDR2 gene expression in Candida albicans SC5314 at 3 uM after 15 mins by microarray method relative to control; type: functional; outline: as §5
Candida albicans [25] = experiment: Upregulation of RTA2 gene expression in Candida albicans SC5314 at 3 uM after 15 mins by microarray method relative to control; type: functional; outline: as §5
Candida albicans [26] = experiment: Upregulation of LCB4 gene expression in Candida albicans SC5314 at 3 uM after 45 mins by microarray method relative to control; type: functional; outline: as §5
Candida albicans [27] = experiment: Upregulation of ERG2 gene expression in Candida albicans SC5314 at 3 uM after 45 mins by microarray method relative to control; type: functional; outline: as §5
Nakaseomyces glabratus = experiment: Antifungal activity against Candida glabrata 70 measured at 72 hrs by broth dilution assay; type: functional; details: Nakaseomyces glabratus, 70, 72 h; outline: as §1
Candida albicans [28] = experiment: Upregulation of CDR2 gene expression in Candida albicans SC5314 at 3 uM after 15 to 45 mins by qRT-PCR method; type: functional, organism-based
Outline: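 Log-phase C. albicans treated at 3 µM. RNA extracted with glass-bead disruption, then DNase-treated (10 µg per preparation). Target gene CT values were normalized to an endogenous reference. Fold change calculated as mean normalized expression of samples relative to a selected control.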

[29] = Antifungal activity against Geotrichum silvicola measured at 24 hrs by broth dilution assay; type: functional; outline: as §1

Structure (SMILES): C/C=C/CNC(=N)NCCCCCCCCN1CCCCCCCCNC(=N)NC1=O
- Activity (Candida albicans [1]): inactive
- MIC [2]: 10 µM (≈ 4.36 µg/mL)
- MIC (Candida albicans [3]): 5 µM (≈ 2.18 µg/mL)
- Stability [4]: Stable
- Activity (Candida albicans [5]): Active
- MIC (Candida albicans [6]): 5 µM (≈ 2.18 µg/mL)
- Activity (Magnusiomyces capitatus [7]): Active
- MIC (Candida albicans [8]): 5 µM (≈ 2.18 µg/mL)
- inhibition at 20 µM (Candida tropicalis [9]): 99.9%
- Ratio (Pichia kudriavzevii): 8
- fold change (FC) (Candida albicans [10]): 134.38
- fold change (FC) (Candida albicans [11]): 3.07
- MIC (Candida tropicalis [12]): 5 µM (≈ 2.18 µg/mL)
- Activity (Candida albicans [13]): Active
- Activity (Magnusiomyces capitatus [14]): Active
- Activity (Candida parapsilosis [15]): Active
- MIC (Candida albicans [16]): 5 µM (≈ 2.18 µg/mL)
- fold change (FC) (Candida albicans [17]): 2.86
- Ratio (Candida parapsilosis [18]): 8
- Activity (Candida parapsilosis [19]): Active
- Activity (Cryptococcus neoformans): Active
- MIC (Candida albicans [20]): 5 µM (≈ 2.18 µg/mL)
- fold change (FC) (Candida albicans [21]): 21.54
- MIC (Candida albicans [22]): 5 µM (≈ 2.18 µg/mL)
- fold change (FC) (Candida albicans [23]): 2.61
- fold change (FC) (Candida albicans [24]): 71.84
- fold change (FC) (Candida albicans [25]): 3.07
- fold change (FC) (Candida albicans [26]): 3.69
- fold change (FC) (Candida albicans [27]): 2.83
- MIC (Nakaseomyces glabratus): > 80 µM
- Activity (Candida albicans [28]): Active
- Activity [29]: Active

Source: ChEMBL document CHEMBL3808283, “Biological Characterization and in Vivo Assessment of the Activity of a New Synthetic Macrocyclic Antifungal Compound” (J Med Chem, 2016)
